The source made the active and inactive calls. No cut-off for these calls is given here. Starred links: 1 amine or outer side, 2 acyl side, 3 side chain; linkers in the order of their positions; H or OH if unused. Positions of bridges follow the written chain, without caps; N, C: chain ends. Non-standard residues stand in square brackets, D forms with d. Residues, ends and D or L forms follow the SMILES beside them. Abu(4-yl) = O=C([C@H](CC[*:3])N[*:1])[*:2]; N(4-F-Bzl)Gly = O=C(O)CNCc1ccc(F)cc1; X1 = O=C(CN(CCCO)[*:1])[*:2]
Columns and labels:
Mus musculus [1] = experiment: Cognition enhancing effect in CD38KOCC Slc:ICR mouse model of autism spectrum disorder assessed as sucrose consumption over water at 100 ng/ml, ip administered as single dose measured after 60 mins relative to control (reference value: 0.46 +/- 0.04); format: functional
[2] = biological target: T1, Oxytocin receptor (Homo sapiens) (UniProt P30559); experiment: Displacement of [3H]OT from recombinant human OTR expressed in HEK293 cell membranes assessed as dissociation half life for [3H]OT binding
T1 sequence (whole entry): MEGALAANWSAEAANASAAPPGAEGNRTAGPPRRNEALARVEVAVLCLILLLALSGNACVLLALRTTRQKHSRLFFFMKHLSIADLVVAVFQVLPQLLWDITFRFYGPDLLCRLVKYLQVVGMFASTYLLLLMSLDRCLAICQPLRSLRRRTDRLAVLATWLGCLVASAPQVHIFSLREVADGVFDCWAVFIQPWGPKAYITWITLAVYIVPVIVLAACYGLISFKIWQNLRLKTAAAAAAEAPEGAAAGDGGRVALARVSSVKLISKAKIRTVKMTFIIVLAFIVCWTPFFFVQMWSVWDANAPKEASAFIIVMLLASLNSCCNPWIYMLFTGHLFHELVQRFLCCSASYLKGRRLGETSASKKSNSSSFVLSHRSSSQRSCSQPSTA
Procedure, shortened: (§1)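 Membranes from HEK-293 cells stably expressing human OTR (5 µg/well) in 50 mM Tris, 10 mM MgCl2, 0.1% BSA, pH 7.4. [3H]OT added at 200 pM, 500 pM and 1 nM; bound and free separated by rapid filtration at multiple time points to build association curves. Kon and Koff fitted; t1/2 from Koff = ln2/t1/2. Two experiments, each in duplicate.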

[3] = Half life in Slc:ICR mouse plasma during fast phase at 100 ng/g, iv measured for 15 mins by LC-MS/MS analysis; format: ADME, organism-based
Procedure, shortened: (§2)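 Male ICR mice (30 g) were given 100 ng/g i.v. via the tail vein. Blood was taken by cardiac puncture immediately and at 5, 15 and 30 min; CSF was taken at 30 min or 12 h. Plasma was deproteinized with acetonitrile/methanol 1:1 containing [13C6,15N]OT internal standard and analysed by LC-MS/MS (C8 column, SRM).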

Mus musculus [4] = experiment: Antidepressant-like activity in CD38KOCC Slc:ICR mouse model of autism spectrum disorder assessed as decrease in immobility time at 100 ng/ml, ip administered as single dose for 24 hrs prior to testing measured for last 4 mins of 6 mins test by tail suspension test
Homo sapiens [5] = species on record: Homo sapiens; experiment: Selectivity ratio of EC50 for recombinant human V1a receptor expressed in HEK293 cells to EC50 for recombinant human OTR expressed in HEK293 cells; format: cell-based
Procedure, shortened: (§3)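 Agonist response measured in HEK-293 cells stably expressing human OTR, V1aR or V1bR, loaded with 1 µM fura-2/AM for 30 min at 37 °C, washed in HEPES-buffered saline pH 7.4. F340/F380 ratio read every 3 s for 5 min at 37 °C, normalized to baseline and to maximal OT (OTR) or AVP (V1aR, V1bR) response; EC50 taken from these curves. n = 3, 20 cells per dish.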

Mus musculus [6] = experiment: Cognition enhancing effect in CD38 knock out Slc:ICR mouse sire model of autism spectrum disorder assessed as latency time to retrieve pups by sires at 100 ng/ml, ip administered as single dose measured after 5 hrs by parental retrieval test (reference value: 233 +/- 68 sec); format: functional
Oxytocin receptor [7] = biological target: T2, Oxytocin receptor (Homo sapiens, UniProt P30559); experiment: Displacement of [3H]OT from recombinant human OTR expressed in HEK293 cell membranes measured after 1 hr
T2 sequence (P30559 whole entry): T1 sequence (whole entry)

Mus musculus [8] = experiment: Cognition enhancing effect in CD38 knock out Slc:ICR mouse sire model of autism spectrum disorder assessed as latency time to retrieve pups by sires at 100 ng/ml, ip administered as single dose measured after 24 hrs by parental retrieval test (reference value: 233 +/- 68 sec); format: functional
[9] = biological target: T1, Oxytocin receptor (Homo sapiens); experiment: Displacement of [3H]OT from recombinant human OTR expressed in HEK293 cell membranes assessed as dissociation rate constant for [3H]OT binding; procedure, shortened: as §1
Oxytocin receptor [10] = biological target: T2, Oxytocin receptor; experiment: Agonist activity at recombinant human OTR expressed in HEK293 cells assessed as increase in intracellular calcium level measured at 3 secs interval for 5 mins by fura-2/AM dye based micro spectrofluorometric method; format: functional, cell-based
Vasopressin V1a receptor = Vasopressin V1a receptor (Homo sapiens, UniProt P37288); experiment: Agonist activity at recombinant human V1a receptor expressed in HEK293 cells assessed as increase in intracellular calcium level measured at 3 secs interval for 5 mins by fura-2/AM dye based micro spectrofluorometric method; format: cell-based
Sequence of Vasopressin V1a receptor (P37288 whole entry): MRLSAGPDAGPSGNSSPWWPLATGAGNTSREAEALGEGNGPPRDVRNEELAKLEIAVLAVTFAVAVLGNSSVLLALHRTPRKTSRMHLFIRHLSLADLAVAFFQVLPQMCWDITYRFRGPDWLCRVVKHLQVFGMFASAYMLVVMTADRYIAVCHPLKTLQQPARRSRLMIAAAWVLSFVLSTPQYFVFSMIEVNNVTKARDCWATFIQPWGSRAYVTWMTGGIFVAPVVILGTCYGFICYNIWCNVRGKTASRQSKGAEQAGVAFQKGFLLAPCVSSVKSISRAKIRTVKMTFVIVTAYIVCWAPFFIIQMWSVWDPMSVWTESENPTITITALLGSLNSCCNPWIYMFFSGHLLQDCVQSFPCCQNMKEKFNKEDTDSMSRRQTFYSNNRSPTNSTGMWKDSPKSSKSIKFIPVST

[11] = Half life in Slc:ICR mouse plasma during slow phase at 100 ng/g, iv measured for 15 to 60 mins by LC-MS/MS analysis; format: ADME, organism-based; procedure, shortened: as §2
[12] = Drug level in Slc:ICR mouse cerebrospinal fluid at 100 ng/g, iv measured after 30 mins by LC-MS/MS analysis; format: ADME, organism-based; settings: Slc:ICR, cerebrospinal fluid, 100 ng/g, read-out: Drug uptake; procedure, shortened: as §2
Mus musculus [13] = experiment: Cognition enhancing effect in CD38 knock out Slc:ICR mouse sire model of autism spectrum disorder assessed as latency time to retrieve pups by sires at 100 ng/ml, ip administered as single dose measured after 30 mins by parental retrieval test (reference value: 600 sec); format: functional
Mus musculus [14] = experiment: Antidepressant-like activity in CD38KOCC Slc:ICR mouse model of autism spectrum disorder assessed as immobility time at 100 ng/ml, ip administered as single dose for 30 mins prior to testing measured for last 4 mins of 6 mins test by tail suspension test (reference value: 74.2 +/- 2.9 sec); format: functional
[15] = Plasma concentration in Slc:ICR mouse at 100 ng/g, iv measured immediately by LC-MS/MS analysis; format: ADME, organism-based; settings: in vivo; procedure, shortened: as §2
[16] = Stability in mouse plasma assessed as parent compound remaining at 50 ng/ml measured after 2 hrs by LC-MS/MS analysis; format: ADME, cell-free; settings: read-out: Stability
Procedure, shortened: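 Pooled mouse plasma spiked to a final 50 ng/mL was incubated at 37 °C for 1–120 min, quenched with acetonitrile/methanol 1:1 plus internal standard, and analysed by LC-MS/MS. Percent of the initial concentration was calculated; 85–115% was taken as acceptable.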

[17] = biological target: T1, Oxytocin receptor (Homo sapiens); experiment: Displacement of [3H]OT from recombinant human OTR expressed in HEK293 cell membranes assessed as association rate constant for [3H]OT binding; procedure, shortened: as §1
Vasopressin V1b receptor = biological target: T3, Vasopressin V1b receptor (Homo sapiens, UniProt P47901); experiment: Agonist activity at recombinant human V1b receptor expressed in HEK293 cells assessed as increase in intracellular calcium level measured at 3 secs interval for 5 mins by fura-2/AM dye based micro spectrofluorometric method; format: cell-based
T3 sequence (P47901 whole entry): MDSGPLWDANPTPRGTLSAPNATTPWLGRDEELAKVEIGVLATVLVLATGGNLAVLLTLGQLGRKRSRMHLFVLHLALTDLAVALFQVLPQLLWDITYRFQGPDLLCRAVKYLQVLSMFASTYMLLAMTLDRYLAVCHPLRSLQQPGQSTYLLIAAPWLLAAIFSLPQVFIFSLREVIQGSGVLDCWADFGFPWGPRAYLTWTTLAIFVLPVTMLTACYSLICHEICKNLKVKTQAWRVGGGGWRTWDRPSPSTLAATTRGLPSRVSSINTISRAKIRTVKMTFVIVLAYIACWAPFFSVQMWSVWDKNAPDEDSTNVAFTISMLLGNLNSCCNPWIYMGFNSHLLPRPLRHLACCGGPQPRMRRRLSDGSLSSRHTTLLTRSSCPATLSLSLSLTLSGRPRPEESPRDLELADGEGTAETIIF

[18] = Drug level in Slc:ICR mouse cerebrospinal fluid at 100 ng/g, iv measured after 12 hrs by LC-MS/MS analysis; format: ADME, organism-based; settings: Slc:ICR, cerebrospinal fluid, 100 ng/g, read-out: Drug uptake; procedure, shortened: as §2
Mus musculus [19] = experiment: Cognition enhancing effect in CD38 knock out Slc:ICR mouse sire model of autism spectrum disorder assessed as latency time to retrieve pups by sires at 100 ng/ml, ip administered as single dose measured after 12 hrs by parental retrieval test (reference value: 233 +/- 68 sec); format: functional
Mus musculus [20] = experiment: Cognition enhancing effect in CD38KOCC Slc:ICR mouse model of autism spectrum disorder assessed as increase in sucrose consumption over water at 100 ng/ml, ip administered as single dose measured after 24 hrs; format: functional, organism-based
Homo sapiens [21] = species on record: Homo sapiens; experiment: Selectivity ratio of EC50 for recombinant human V1b receptor expressed in HEK293 cells to EC50 for recombinant human OTR expressed in HEK293 cells; format: cell-based; procedure, shortened: as §3
Mus musculus [22] = experiment: Cognition enhancing effect in CD38 knock out Slc:ICR mouse sire model of autism spectrum disorder assessed as decrease in latency time to retrieve pups by sires at 0.3 mL, ip administered as single dose measured after 6 hrs by parental retrieval test; format: functional, organism-based
Mus musculus [23] = experiment: Cognition enhancing effect in CD38 knock out Slc:ICR mouse sire model of autism spectrum disorder assessed as latency time to retrieve pups by sires at 0.3 mL, ip administered as single dose measured after 30 mins by parental retrieval test (reference value: 600 sec); format: functional

| SMILES | half-life [3] [min] | Activity (Mus musculus [4]) | Ratio EC50 (Homo sapiens [5]) | Ki (Oxytocin receptor [7]) [nM] | EC50 (Oxytocin receptor [10]) [nM] | EC50 (Vasopressin V1a receptor) [nM] | half-life [11] [min] | Time (Mus musculus [14]) [s] | Cp [15] [ng/mL] | remaining at 2 h, 50 ng/ml [16] [%] | EC50 (Vasopressin V1b receptor) [nM] | Activity (Mus musculus [20]) | Ratio EC50 (Homo sapiens [21]) | other results |
| --- | --- | --- | --- | --- | --- | --- | --- | --- | --- | --- | --- | --- | --- | --- |
| CC[C@H](C)[C@@H]1NC(=O)[C@H](Cc2ccc(O)cc2)NC(=O)[C@@H](N)CSSC[C@@H](C(=O)N(CC(=O)N[C@@H](CC(C)C)C(=O)NCC(N)=O)Cc2ccc(F)cc2)NC(=O)[C@H](CC(N)=O)NC(=O)[C@H](CCC(N)=O)NC1=O (H-CYIQNC[N(4-F-Bzl)Gly]LG-NH2; disulfide 1-6) | 2.84 | inactive | 75.3 | 0.51 | 0.028 | 2.2 | 2.86 | 149.5 | 118 | 85 to 115 | 0.5 | inactive | 17.5 | Ratio (Mus musculus [1]): 0.79; T1/2 [2]: 6.38 min; Time (Mus musculus [6]): 381 s; Time (Mus musculus [8]): 413 s; K [9]: 0.1 min⁻¹; concentration at 0.5 h [12]: 0.1 ng/mL; Time (Mus musculus [13]): 297 s; K [17]: 1.05 ×10⁸ /M/min; concentration at 12 h [18]: 0.38 ng/mL; Time (Mus musculus [19]): 155 s |
| CC[C@H](C)[C@@H]1NC(=O)[C@H](Cc2ccc(O)cc2)NC(=O)[C@@H](N)CCSC[C@@H](C(=O)N(CC(=O)N[C@@H](CC(C)C)C(=O)NCC(N)=O)Cc2ccc(F)cc2)NC(=O)[C@H](CC(N)=O)NC(=O)[C@H](CCC(N)=O)NC1=O (H-[Abu(4-yl)]YIQNC[N(4-F-Bzl)Gly]LG-NH2; thioether 1-6) |  |  | 45 | 0.9 | 0.089 | 4 |  |  |  |  | 0.8 |  | 9 |  |
| CC[C@H](C)[C@@H]1NC(=O)[C@H](Cc2ccc(O)cc2)NC(=O)[C@@H](N)CCSC[C@@H](C(=O)N(CCCO)CC(=O)N[C@@H](CC(C)C)C(=O)NCC(N)=O)NC(=O)[C@H](CC(N)=O)NC(=O)[C@H](CCC(N)=O)NC1=O (H-[Abu(4-yl)]YIQNC[X1]LG-NH2; thioether 1-6) |  |  | > 66.6 | 3 | 0.15 | > 10 |  |  |  |  | > 10 |  | > 66.6 |  |
| CC[C@H](C)[C@@H]1NC(=O)[C@H](Cc2ccc(O)cc2)NC(=O)[C@@H](N)CSSC[C@@H](C(=O)N2CCC[C@H]2C(=O)N[C@@H](CC(C)C)C(=O)NCC(N)=O)NC(=O)[C@H](CC(N)=O)NC(=O)[C@H](CCC(N)=O)NC1=O [OXYTOCIN] | 2.91 | inactive |  |  |  |  | 8.84 | 171 | 334 | 85 to 115 |  | inactive |  | Activity (Mus musculus [22]): inactive; Time (Mus musculus [23]): 240 s |

— ChEMBL document CHEMBL4390679 (J Med Chem, 2019)
